Here are results for 2 compounds from ChEMBL document CHEMBL1140117, “Structure-activity relationship studies for the peptide portion of the bladder epithelial cell antiproliferative factor from interstitial cystitis patients” (2008).

Residues, ends and D or L forms follow the SMILES beside them. *: point of attachment. X1 = CC(=O)N[C@@H]1[C@@H](O[C@@H]2O[C@H](CO)[C@H](O)[C@H](O)[C@H]2O)[C@@H](O)[C@@H](CO)O[C@@H]1*

The assay is described as follows: Antiproliferative activity against human bladder epithelial cells assessed as inhibition of [3H]thymidine incorporation after 48 hrs relative to as-APF. The class given is functional, Epithelial cell. Set-up: scale not given: the % may be the effect or the level left. In outline:
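Primary normal human bladder epithelial cells, explanted from cystoscopy biopsies, plated at 1.5 × 10⁴ cells/well in MEM with 10% heat-inactivated FBS. Congeners dissolved in acetonitrile/water (1:1), added in serum-free MEM in 10-fold dilutions up to the 25 µM assay cutoff. Incubated 48 h at 37 °C, 5% CO₂. ³H-thymidine uptake counted on filters. Activity expressed relative to the standard control run on each plate. Triplicates, at least two runs, ANOVA.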

On to `CC(=O)N[C@H]1[C@@H](OC[C@H](N)C(=O)N[C@H](C(=O)N2CCC[C@H]2C(=O)N[C@@H](C)C(=O)N[C@@H](C)C(=O)N[C@H](C(=O)N[C@H](C(=O)N[C@H](C(=O)N[C@@H](C)C(=O)O)C(C)C)C(C)C)C(C)C)C(C)C)O[C@H](CO)[C@H](O)[C@@H]1O[C@@H]1O[C@H](CO)[C@H](O)[C@H](O)[C@H]1O` (H-S(X1)VPAAVVVA-OH), for which the Activity came to 0.01%.
Then `CC(=O)N[C@H]1[C@@H](O[C@H](C)[C@H](N)C(=O)N[C@H](C(=O)N[C@@H](C)C(=O)N[C@@H](C)C(=O)N[C@@H](C)C(=O)N[C@H](C(=O)N[C@H](C(=O)N[C@H](C(=O)N[C@@H](C)C(=O)O)C(C)C)C(C)C)C(C)C)C(C)C)O[C@H](CO)[C@H](O)[C@@H]1O[C@@H]1O[C@H](CO)[C@H](O)[C@H](O)[C@H]1O` (H-T(X1)VAAAVVVA-OH), with 0.3%.
